Experimental data taken from ChEMBL document CHEMBL3352404, “Lower homologues of ahpatinin, aspartic protease inhibitors, from a marine Streptomyces sp” (J Nat Prod, 2014).
Starred links: 1 amine or outer side, 2 acyl side, 3 side chain; linkers in the order of their positions; H or OH if unused. Non-standard residues stand in square brackets, D forms with d. Residues, ends and D or L forms follow the SMILES beside them. *: point of attachment. Ahppa(3S,4S) = O=C(C[C@H](O)[C@H](Cc1ccccc1)N[*:1])[*:2]; Sta = CC(C)C[C@H](N)[C@@H](O)CC(=O)O; Isobutyryl = CC(C)C(=O)*; Propionyl = CCC(=O)*

Key:
[1] = Inhibition of porcine gastric mucosa pepsin using MOCAc-Ala-Pro-Ala-Lys-Phe-Phe-Arg-Leu-Lys (Dnp)-NH2 as substrate after 20 mins by fluorescence assay; design: species or system Sus scrofa
In short: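 Test solution in MeOH was diluted into 0.1 M ammonium formate buffer pH 3.0. Pepsin solution (1 μg/mL in the buffer) was added, then 10 μM fluorogenic substrate solution (pre-mixing level). The mixture was incubated 30 °C for 20 min. Released MOCAc-Ala-Pro-Ala-Lys-Phe was read by fluorescence, excitation 328 nm, emission 393 nm.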

[2] = biological target: Cathepsin B (Bos taurus, UniProt P07688); experiment: Inhibition of bovine spleen cathepsin B using Z-Arg-Arg-AMC as substrate after 30 mins by fluorescence assay
In short: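 Enzyme stock 1 unit/mL in 50 mM MES pH 6.0 with 0.1% Brij-35, diluted 100-fold in the same buffer before use. Test sample was mixed with diluted enzyme and 25 μM Z-Arg-Arg-AMC (substrate solution in DMSO, pre-mixing level) and incubated 37 °C for 30 min. Released AMC was read by fluorescence, excitation 345 nm, emission 440 nm.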

SMILES | IC50 [1] | IC50 [2]
CC(=O)N[C@H](C(=O)N[C@H](C(=O)N[C@@H](CC(C)C)[C@@H](O)CC(=O)N[C@@H](C)C(=O)N[C@@H](Cc1ccccc1)[C@@H](O)CC(=O)O)C(C)C)C(C)C (Ac-VV[Sta]A-{Ahppa(3S,4S)}) | 0.011 µM | 15 µM
CC(C)C[C@H](NC(=O)[C@@H](NC(=O)[C@@H](NC(=O)C(C)C)C(C)C)C(C)C)[C@@H](O)CC(=O)N[C@@H](C)C(=O)N[C@@H](Cc1ccccc1)[C@@H](O)CC(=O)O (Isobutyryl-VV[Sta]A-{Ahppa(3S,4S)}) | – | 26 µM
CC(C)C[C@H](NC(=O)[C@H](C)NC(=O)C[C@H](O)[C@H](CC(C)C)NC(=O)[C@@H](NC(=O)[C@@H](NC(=O)C(C)C)C(C)C)C(C)C)[C@@H](O)CC(=O)O (Isobutyryl-VV[Sta]A[Sta]-OH) | – | 29 µM
CCC(=O)N[C@H](C(=O)N[C@H](C(=O)N[C@@H](CC(C)C)[C@@H](O)CC(=O)N[C@@H](C)C(=O)N[C@@H](Cc1ccccc1)[C@@H](O)CC(=O)O)C(C)C)C(C)C (Propionyl-VV[Sta]A-{Ahppa(3S,4S)}) | 0.05 µM | 25 µM
CCC(=O)N[C@H](C(=O)N[C@H](C(=O)N[C@@H](CC(C)C)[C@@H](O)CC(=O)N[C@@H](C)C(=O)N[C@@H](CC(C)C)[C@@H](O)CC(=O)O)C(C)C)C(C)C (Propionyl-VV[Sta]A[Sta]-OH) | 0.018 µM | 10 µM
CC(=O)N[C@H](C(=O)N[C@H](C(=O)N[C@@H](CC(C)C)[C@@H](O)CC(=O)N[C@@H](C)C(=O)N[C@@H](CC(C)C)[C@@H](O)CC(=O)O)C(C)C)C(C)C [ACETYLPEPSTATIN] | 0.011 µM | 17 µM
